From ChEMBL document CHEMBL1134641, “Progress toward the development of a safe and effective agent for treating reentrant cardiac arrhythmias: synthesis and evaluation of ibutilide analogues with enhanced metabolic stability and diminished proarrhythmic potential” (2001)

Key:
Homo sapiens = species: Homo sapiens; assay: Metabolic stability in relative to 31E observed on incubation with human liver microsomes; assay type: functional; conditions: Microsome
Outline: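 Pooled human liver microsomes, 1 mg protein/mL, in 50 mM potassium phosphate pH 7.4. Substrate at 0.4-0.5 µM final; preincubated at 37 °C, then started with an NADPH-generating system (isocitrate/isocitrate dehydrogenase). Aliquots taken up to 20 min and quenched in acetonitrile. Remaining substrate measured by reversed-phase HPLC with fluorescence detection. Log-concentration vs time slope taken; ratio reported as reference slope/test slope; values >20 treated as stable. Three experiments.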

Oryctolagus cuniculus [1] = species: Oryctolagus cuniculus; assay: Mean dose of test compound at which a statistically significant increase was first observed and the dose for the maximum increase in QTc interval in rabbits (0.1-0.25); assay type: functional
Outline: (§1)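 Male New Zealand white rabbits (2.5-3.5 kg), anesthetized and instrumented. Methoxamine infused at 10 µg/kg/min; methoxamine baseline taken after 15 min. Compound, dissolved in 0.1 M fumaric acid in absolute EtOH and diluted with saline, given as a continuous iv infusion of 5 mg/kg over 30 min. QTc (QT/√RR) and MAPD90 followed over time; cumulative mg/kg dose recorded at first significant rise (one-way ANOVA, p≤0.05) and at maximum rise.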

Oryctolagus cuniculus [2] = species: Oryctolagus cuniculus; assay: Mean dose at which EADs (early after depolarizations) began to develop in rabbits; assay type: functional
Outline: (§2)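 Male New Zealand white rabbits (2.5-3.5 kg), anesthetized and instrumented. Methoxamine infused at 10 µg/kg/min; baseline taken after 15 min. Compound in 0.1 M fumaric acid/EtOH diluted with saline, infused IV at 5 mg/kg over 30 min. Readouts: QTc and MAPD90 maxima vs methoxamine baseline, with accumulated dose, and dose at EAD or PVT onset. ANOVA, p ≤ 0.05.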

Oryctolagus cuniculus [3] = species: Oryctolagus cuniculus; assay: Mean dose at which PVTs (Polymorphic ventricular tachyarrhythmias) were observed in rabbits; assay type: functional, Cardiac ventricle; outline: as §2
Oryctolagus cuniculus [4] = species: Oryctolagus cuniculus; assay: Maximum increase in the ventricular monophasic action potential duration at 90% repolarization from the methoxamine infusion baseline in rabbits; assay type: functional, Cardiac ventricle; outline: as §2
Oryctolagus cuniculus [5] = assay: In vivo evaluation of potential efficacy observed as the maximum increase in QTc interval from the methoxamine infusion baseline in rabbits; assay type: functional; outline: as §2
Oryctolagus cuniculus [6] = species: Oryctolagus cuniculus; assay: Mean dose of test compound at which a statistically significant increase was first observed and the dose for the maximum increase in MAPD90 in rabbits (0.1-1.0); assay type: functional; outline: as §2
Oryctolagus cuniculus [7] = species: Oryctolagus cuniculus; assay: Mean dose of test compound at which a statistically significant increase was first observed and the dose for the maximum increase in MAPD90 in rabbits (0.25-0.5); assay type: functional; outline: as §2
Oryctolagus cuniculus [8] = species: Oryctolagus cuniculus; assay: Mean dose of test compound at which a statistically significant increase was first observed and the dose for the maximum increase in QTc interval in rabbits; assay type: functional; outline: as §1
Oryctolagus cuniculus [9] = species: Oryctolagus cuniculus; assay: Mean dose of test compound at which a statistically significant increase was first observed and the dose for the maximum increase in MAPD90 in rabbits (0.5-1.0); assay type: functional; outline: as §1
Oryctolagus cuniculus [10] = species: Oryctolagus cuniculus; assay: Mean dose of test compound at which a statistically significant increase was first observed and the dose for the maximum increase in QTc interval in rabbits (0.25-5.0); assay type: functional; outline: as §1
Oryctolagus cuniculus [11] = species: Oryctolagus cuniculus; assay: Mean dose of test compound at which a statistically significant increase was first observed and the dose for the maximum increase in MAPD90 in rabbits (0.25-5.0); assay type: functional; outline: as §1
Oryctolagus cuniculus [12] = species: Oryctolagus cuniculus; assay: Mean dose of test compound at which a statistically significant increase was first observed and the dose for the maximum increase in MAPD90 in rabbits (0.1-0.25); assay type: functional; outline: as §2
Oryctolagus cuniculus [13] = species: Oryctolagus cuniculus; assay: Mean dose of test compound at which a statistically significant increase was first observed and the dose for the maximum increase in QTc interval in rabbits (0.2-1.0); assay type: functional; outline: as §1
Oryctolagus cuniculus [14] = species: Oryctolagus cuniculus; assay: Mean dose of test compound at which a statistically significant increase was first observed and the dose for the maximum increase in MAPD90 in rabbits (0.25-2.0); assay type: functional; outline: as §1
Oryctolagus cuniculus [15] = species: Oryctolagus cuniculus; assay: Mean dose of test compound at which a statistically significant increase was first observed and the dose for the maximum increase in QTc interval in rabbits (0.1-1.0); assay type: functional; outline: as §1
Oryctolagus cuniculus [16] = species: Oryctolagus cuniculus; assay: Mean dose of test compound at which a statistically significant increase was first observed and the dose for the maximum increase in MAPD90 in rabbits (0.1-5.0); assay type: functional; outline: as §2
Oryctolagus cuniculus [17] = species: Oryctolagus cuniculus; assay: Mean dose of test compound at which a statistically significant increase was first observed and the dose for the maximum increase in MAPD90 in rabbits; assay type: functional; outline: as §2
Oryctolagus cuniculus [18] = species: Oryctolagus cuniculus; assay: Mean dose of test compound at which a statistically significant increase was first observed and the dose for the maximum increase in MAPD90 in rabbits (0.25-1.0); assay type: functional; outline: as §1
Oryctolagus cuniculus [19] = species: Oryctolagus cuniculus; assay: Mean dose of test compound at which a statistically significant increase was first observed and the dose for the maximum increase in MAPD90 in rabbits (0.5-2.0); assay type: functional; outline: as §1
Oryctolagus cuniculus [20] = species: Oryctolagus cuniculus; assay: Mean dose of test compound at which a statistically significant increase was first observed and the dose for the maximum increase in MAPD90 in rabbits (0.1-0.5); assay type: functional; outline: as §2
Oryctolagus cuniculus [21] = species: Oryctolagus cuniculus; assay: Mean dose of test compound at which a statistically significant increase was first observed and the dose for the maximum increase in QTc interval in rabbits (0.1-0.5); assay type: functional; outline: as §1
Oryctolagus cuniculus [22] = species: Oryctolagus cuniculus; assay: Mean dose of test compound at which a statistically significant increase was first observed and the dose for the maximum increase in MAPD90 in rabbits (0.1-2.0); assay type: functional; outline: as §2

| SMILES | Metabolic stability relative to 31E (Homo sapiens) | Dose (Oryctolagus cuniculus [2]) | Dose (Oryctolagus cuniculus [3]) | MAPD90 (Oryctolagus cuniculus [4]) | QTc interval (Oryctolagus cuniculus [5]) | Dose (Oryctolagus cuniculus [8]) | further results |
| --- | --- | --- | --- | --- | --- | --- | --- |
| CCN(CCCCCC(C)F)CCC[C@H](O)c1ccc(NS(C)(=O)=O)cc1 (some centres not stated) | > 2000% | 0.2 mg/kg | 0.4 mg/kg | 90 ms | 130 ms |  | Dose (Oryctolagus cuniculus [1]): 0.25 mg/kg; Dose (Oryctolagus cuniculus [6]): 1 mg/kg |
| CCN(CCCCCC(F)F)CCC[C@H](O)c1ccc(NS(C)(=O)=O)cc1 |  | 0.2 mg/kg | 0.3 mg/kg | 123 ms | 154 ms |  | Dose (Oryctolagus cuniculus [1]): 0.25 mg/kg; Dose (Oryctolagus cuniculus [7]): 0.5 mg/kg |
| CCN(CCCCCC(C)(C)F)CCCC(O)c1ccc(NS(C)(=O)=O)cc1 (configuration not stated) | > 2000% | 0.9 mg/kg | 0.25 mg/kg | 96 ms | 136 ms | 0.25 mg/kg | Dose (Oryctolagus cuniculus [9]): 1 mg/kg |
| CCN(CCCCCC(C)(C)F)CCCCc1ccc(NS(C)(=O)=O)cc1 | 300% |  |  | 90 ms | 105 ms |  | Dose (Oryctolagus cuniculus [10]): 5 mg/kg; Dose (Oryctolagus cuniculus [11]): 5 mg/kg |
| CCN(CCCCCC(C)F)CCCCc1ccc(NS(C)(=O)=O)cc1 (configuration not stated) | 300% | 0.2 mg/kg | 1.1 mg/kg | 56 ms | 94 ms |  | Dose (Oryctolagus cuniculus [10]): 0.5 mg/kg; Dose (Oryctolagus cuniculus [9]): 1 mg/kg |
| CCN(CCCCCC(C)(C)F)CCC[C@@H](O)c1ccc(NS(C)(=O)=O)cc1 |  | 0.5 mg/kg | 0.27 mg/kg | 59 ms | 92 ms |  | Dose (Oryctolagus cuniculus [1]): 0.25 mg/kg; Dose (Oryctolagus cuniculus [12]): 0.25 mg/kg |
| CCN(CCCCC(C)(C)F)CCCC(O)c1ccc(NS(C)(=O)=O)cc1 (configuration not stated) |  | 1.4 mg/kg | 3.6 mg/kg | 178 ms | 174 ms |  | Dose (Oryctolagus cuniculus [13]): 1 mg/kg; Dose (Oryctolagus cuniculus [14]): 2 mg/kg |
| CCN(CCCCCC(C)(C)F)CCC[C@H](O)c1ccc(NS(C)(=O)=O)cc1 | > 2000% |  |  |  |  |  |  |
| CCN(CCCCCC(C)(F)F)CCC[C@H](O)c1ccc(NS(C)(=O)=O)cc1 |  | 0.3 mg/kg | 0.3 mg/kg | 92 ms | 106 ms |  | Dose (Oryctolagus cuniculus [12]): 0.25 mg/kg; Dose (Oryctolagus cuniculus [15]): 1 mg/kg |
| CCN(CCCCCC(F)F)CCCC(O)c1ccc(NS(C)(=O)=O)cc1 (configuration not stated) | > 2000% |  |  |  |  |  |  |
| CCN(CCCCCC(C)(C)F)CCC[C@H](O)c1ccc(NS(C)(=O)=O)cc1 [TRECETILIDE] |  |  |  | 69 ms | 83 ms |  | Dose (Oryctolagus cuniculus [16]): 5 mg/kg; Dose (Oryctolagus cuniculus [15]): 1 mg/kg |
| CCCCCCCN(CC)CCC[C@H](O)c1ccc(NS(C)(=O)=O)cc1 |  | 1.6 mg/kg | 0.2 mg/kg | 105 ms | 145 ms | 0.25 mg/kg | Dose (Oryctolagus cuniculus [11]): 5 mg/kg |
| CCN(CCCCCCCF)CCC[C@H](O)c1ccc(NS(C)(=O)=O)cc1 | 400% | 0.25 mg/kg | 0.9 mg/kg | 76 ms | 105 ms |  | Dose (Oryctolagus cuniculus [1]): 0.25 mg/kg; Dose (Oryctolagus cuniculus [16]): 5 mg/kg |
| CCCCCCCN(CC)CCCC(O)c1ccc(NS(C)(=O)=O)cc1 (configuration not stated) [IBUTILIDE] |  | 1.7 mg/kg | 1 mg/kg | 65 ms | 85 ms |  | Dose (Oryctolagus cuniculus [10]): 5 mg/kg; Dose (Oryctolagus cuniculus [9]): 1 mg/kg |
| CCN(CCCCCCC(F)F)CCCC(O)c1ccc(NS(C)(=O)=O)cc1 (configuration not stated) | > 2000% | 0.3 mg/kg | 0.3 mg/kg | 48 ms | 71 ms | 0.25 mg/kg | Dose (Oryctolagus cuniculus [17]): 0.25 mg/kg |
| CCN(CCCCCC(C)(F)F)CCCC(O)c1ccc(NS(C)(=O)=O)cc1 (configuration not stated) |  | 0.4 mg/kg | 0.7 mg/kg | 118 ms | 96 ms | 0.25 mg/kg | Dose (Oryctolagus cuniculus [18]): 1 mg/kg |
| CCN(CCCCCC(C)F)CCCC(O)c1ccc(NS(C)(=O)=O)cc1.O=C(O)/C=C/C(=O)O (configuration not stated) | 1300% | 0.3 mg/kg | 0.2 mg/kg | 143 ms | 166 ms | 0.25 mg/kg | Dose (Oryctolagus cuniculus [17]): 0.25 mg/kg |
| CCN(CC/C=C/c1ccc(NS(C)(=O)=O)cc1)CCCCCC(C)F (configuration not stated) | 300% | 0.3 mg/kg | 1.5 mg/kg | 133 ms | 75 ms | 2 mg/kg | Dose (Oryctolagus cuniculus [19]): 2 mg/kg |
| CCN(CCCCCCC(F)F)CCC[C@H](O)c1ccc(NS(C)(=O)=O)cc1 |  | 0.5 mg/kg | 0.25 mg/kg | 58 ms | 118 ms |  | Dose (Oryctolagus cuniculus [1]): 0.25 mg/kg; Dose (Oryctolagus cuniculus [20]): 0.5 mg/kg |
| CCCCCCCN(CC)CCC[C@@H](O)c1ccc(NS(C)(=O)=O)cc1 | 100% | 0.2 mg/kg | 0.3 mg/kg | 69 ms | 112 ms | 0.25 mg/kg | Dose (Oryctolagus cuniculus [18]): 1 mg/kg |
| CCN(CCCCCCCF)CCCCc1ccc(NS(C)(=O)=O)cc1 | 100% | 1 mg/kg | 0.1 mg/kg | 52 ms | 96 ms |  | Dose (Oryctolagus cuniculus [21]): 0.5 mg/kg; Dose (Oryctolagus cuniculus [22]): 2 mg/kg |
